Measurements reported in ChEMBL document CHEMBL4699639, “Discovery of Novel 2-Aniline-1,4-naphthoquinones as Potential New Drug Treatment for Leber's Hereditary Optic Neuropathy (LHON)” (J Med Chem, 2020).
Activity calls are given as the source filed them. The rule behind the calls is not given here.

Key:
HepG2 [1] = assay: Cytotoxicity against human HepG2 cells assessed as reduction in cell viability incubated for 24 hrs by Celltiter-blue assay; type: cell-based; details: HepG2, 24 h
SH-SY5Y [2] = assay: Cytotoxicity against human SH-SY5Y cells assessed as reduction in cell viability incubated for 24 hrs by Celltiter-blue assay; type: cell-based
[3] = Cytotoxicity against C57BL/6J mouse RGC cells assessed as reduction in number of cells at 100 uM incubated for 24 hrs by Hoechst 33342 staining based counting method; type: cell-based
In short: (§1)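 Retinal explants from 6–8 month old female wild-type C57BL/6J mice, enucleated eyes placed in ice-cold HBSS. Explants incubated 24 h ex vivo in pre-warmed Neurobasal A with compounds in 0.1% DMSO, alone for toxicity or with 100 µM rotenone for activity. Hoechst 33342-stained nuclei (and anti-RBPMS-positive RGCs) counted in the central retina ganglion cell layer. Mean ± SEM, 1-way ANOVA with Tukey.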

[4] = Suppression of rotenone-induced ATP depletion in human HepG2 cells assessed as rescue of ATP level incubated for 2 hrs by Celltiter-Glo assay relative to control; type: functional; parameters: concentration or dose not given beside the values
In short: (§2)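 HepG2 cells seeded 10×10^3 per well in 1 g/L glucose, 2% FBS medium the day before. Switched to glucose- and FBS-free medium containing 10 µM rotenone, with compound added at the same time, 2 h at 37 °C. ATP read by CellTiter-Glo luminescence, normalized to DMSO cells without rotenone. Mean ± SEM of ≥3 independent runs. Complex III inhibitors, where used, at 50 nM.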

HepG2 [5] = assay: Suppression of rotenone-induced ATP depletion in human HepG2 cells assessed as rescue of ATP level at 5 uM incubated for 2 hrs in presence of complex III inhibitor antimycin by Celltiter-Glo assay; type: functional, cell-based; in short: as §2
SH-SY5Y [6] = assay: Cytotoxicity against human SH-SY5Y cells assessed as reduction in cell viability by WST-1 assay; type: cell-based
HepG2 [7] = assay: Cytotoxicity against human HepG2 cells assessed as cell reduction in cell viability at 25 uM incubated for 24 hrs by Celltiter-blue assay; type: cell-based; details: hepg2, 24 h
In short: (§3)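 HepG2 or SH-SY5Y seeded 10×10^3 per well the day before in 1 g/L glucose medium with 2% FBS. Medium replaced with fresh 2% FBS, 1 g/L glucose medium containing compound (25 µM) for 24 h at 37 °C. CellTiter-Blue added for 4 h, fluorescence read at 560/590 nm. Viability given as % of vehicle/untreated cells. Mean ± SEM of ≥3 independent runs.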

[8] = Cytotoxicity against […] assessed as reduction in cell viability by WST-1 assay; type: cell-based; details: r28
[9] = Cytotoxicity against C57BL/6J mouse RGC cells assessed as reduction in number of cells at 50 uM incubated for 24 hrs by Hoechst 33342 staining based counting method; type: cell-based; in short: as §1
HepG2 [10] = assay: Suppression of rotenone-induced ATP depletion in human HepG2 cells assessed as rescue of ATP level at 5 uM incubated for 2 hrs in presence of NQO1 irreversible inhibitor ES936 by Celltiter-Glo assay; type: functional, cell-based
[11] = Suppression of rotenone-induced ATP depletion in human HepG2 cells incubated for 2 hrs by Celltiter-Glo assay; type: functional, cell-based; details: HepG2, 2 h; in short: as §2
[12] = biological target: NAD(P)H dehydrogenase [quinone] 1 (Homo sapiens) (UniProt P15559); assay: Substrate activity at NQO1 in human HepG2 cells assessed as reduction in cell viability in presence of NQO1 inhibitor dicoumarol by WST-1 assay; type: cell-based
NAD(P)H dehydrogenase [quinone] 1 (Homo sapiens), sequence (P15559 whole entry): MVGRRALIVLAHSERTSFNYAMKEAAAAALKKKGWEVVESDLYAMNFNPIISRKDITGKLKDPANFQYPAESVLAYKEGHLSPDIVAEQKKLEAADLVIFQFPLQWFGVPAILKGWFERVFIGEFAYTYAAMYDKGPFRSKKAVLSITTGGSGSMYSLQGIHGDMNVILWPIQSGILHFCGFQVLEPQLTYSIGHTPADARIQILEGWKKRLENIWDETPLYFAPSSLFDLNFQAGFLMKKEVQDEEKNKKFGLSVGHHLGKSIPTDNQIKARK

SH-SY5Y [13] = assay: Cytotoxicity against human SH-SY5Y cells assessed as reduction in cell viability at 25 uM incubated for 24 hrs by Celltiter-blue assay; type: cell-based; in short: as §3
[14] = biological target: NAD(P)H dehydrogenase [quinone] 1 (Homo sapiens) (UniProt P15559); assay: Substrate activity at recombinant NQO1 (unknown origin) assessed as reduction in NADH level at 20 uM measured for 6 mins by microplate reader analysis
HepG2 [15] = assay: Suppression of rotenone-induced ATP depletion in human HepG2 cells assessed as increase in rescue of ATP level at 0.1 to 1 uM incubated for 2 hrs by Celltiter-Glo assay; type: functional, cell-based; details: dose microM 0.1-1, time 2.0 hrs; in short: as §2
[16] = Cytotoxicity against human HepG2 cells assessed as cell viability at 25 uM incubated for 24 hrs by Celltiter-blue assay relative to control; type: cell-based; details: read-out: Activity; in short: as §3
RGC = assay: Cytoprotection against rotenone-induced C57BL/6J mouse retinal ganglion cells loss assessed as increase in cell survival at 3 uM incubated for 24 hrs by Hoechst 33342 staining based counting method; type: functional, tissue-based; details: in the assay text read “anti-RBPMS antibody staining” for “Hoechst 33342 staining”; in short: as §1
HepG2 [17] = assay: Suppression of rotenone-induced ATP depletion in human HepG2 cells assessed as rescue of ATP level at 5 uM incubated for 2 hrs in presence of NQO1 inhibitor dicoumarol by Celltiter-Glo assay; type: functional, cell-based
HepG2 [18] = assay: Suppression of rotenone-induced ATP depletion in human HepG2 cells assessed as rescue of ATP level at 5 uM incubated for 2 hrs in presence of complex III inhibitor myxothiazol by Celltiter-Glo assay; type: functional, cell-based; in short: as §2
HepG2 [19] = assay: Suppression of rotenone-induced ATP depletion in human HepG2 cells assessed as increase in rescue of ATP level at 1 uM incubated for 2 hrs by Celltiter-Glo assay; type: functional, cell-based; in short: as §2
[20] = biological target: NAD(P)H dehydrogenase [quinone] 1 (Homo sapiens) (UniProt P15559); assay: Substrate activity at NQO1 in human HepG2 cells assessed as reduction in cell viability by WST-1 assay; type: cell-based

## CSC1=C(Nc2ccc(F)c(C(F)(F)F)c2)C(=O)c2ccccc2C1=O
HepG2 [1]
  IC50: 30.5 µM
SH-SY5Y [2]
  IC50: > 100 µM
[3]
  Activity: Toxic
[4]
  Activity: 55.7%
HepG2 [5]
  Activity: inactive
SH-SY5Y [6]
  Activity: Non-Toxic
HepG2 [7]
  Activity: Toxic
[8]
  Activity: Non-Toxic
[9]
  Activity: Non-Toxic
HepG2 [10]
  Activity: inactive
[11]
  EC50: 0.36 µM
[12]
  Activity: inactive
SH-SY5Y [13]
  Activity: Toxic
[14]
  Activity: Active
HepG2 [15]
  Activity: Active
[16]
  viability at 24 h, 25 µM: 76.9%
RGC
  Activity: Active
HepG2 [17]
  Activity: inactive
HepG2 [18]
  Activity: inactive
HepG2 [19]
  Activity: Active
[20]
  Activity: Active
